Assay results as given in ChEMBL document CHEMBL4270489, “Synthesis and in vitro and in vivo antitumour activity study of 11-hydroxyl esterified bergenin/cinnamic acid hybrids” (Eur J Med Chem, 2017).
Each block holds one compound with its values, some of them ahead of it. Calls of active or inactive are those of the source. The rule behind the calls is not given here.

How the values were obtained:
SGC-7901 = test: Antiproliferative activity against human SGC7901 cells incubated for 48 to 72 hrs by MTT assay; format: functional, cell-based
Outline: (§1)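 MTT assay. Cells were grown in DMEM with 10% heat-inactivated FBS at 37°C under 5% CO₂. They were seeded at 5000/well in 5% FBS DMEM for 24 h, then given compound in DMSO at 0.1, 1, 10 and 100 µmol/L for 72 h (the table footnote says 48 h). MTT was added for 4 h, formazan was dissolved in DMSO and read at 570 nm. IC₅₀ was from ≥3 independent runs; >100 μM was given if 50% inhibition was not reached.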

PC-3 = test: Antiproliferative activity against human PC3 cells incubated for 48 to 72 hrs by MTT assay; format: functional, cell-based; outline: as §1
HepG2 [1] = test: Antiproliferative activity against human HepG2 cells incubated for 48 to 72 hrs by MTT assay; format: functional, cell-based; outline: as §1
A549 = test: Antiproliferative activity against human A549 cells incubated for 48 to 72 hrs by MTT assay; format: functional, cell-based; outline: as §1
MCF7 = test: Antiproliferative activity against human MCF7 cells incubated for 48 to 72 hrs by MTT assay; format: functional, cell-based; outline: as §1
HepG2 [2] = test: Induction of apoptosis in human HepG2 cells assessed as reduction in pro-caspase-9 protein expression at 1 to 8 umol/L incubated for 12 to 48 hrs by Western blot analysis; format: functional, cell-based
Outline: (§2)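 Western blot. HepG2 cells were seeded at 5×10⁵/well with compound in 10% FBS at 37°C: 1, 2, 4 or 8 μM for 24 h, or 4 μmol/L over a time course. The vehicle was 0.5% DMSO. Cleared lysates were quantified by BCA and run on 10% SDS-PAGE, then transferred to PVDF. Membranes were blocked in 5% milk/TBST with primary antibodies at 1:2000 at 4°C, HRP secondary at 1:2000 for 2 h, and ECL detection. GAPDH served as loading control.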

HepG2 [3] = test: Induction of cell cycle arrest in human HepG2 cells assessed as accumulation at G2/M phase at 2 umol/L incubated for 12 hrs by propidium iodide staining based flow cytometry (reference value: 10.41%); format: functional
Mus musculus [4] = test: Toxicity in Swiss mouse xenografted with […] assessed as effect on spleen index at 15 to 30 mg/kg, ip dosed every day for 14 days; format: organism-based; conditions: in vivo, 336 h
Outline: (§3)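 Female Swiss mice (20-22 g) bearing subcutaneous […] (3×10⁶ cells, right flank) were dosed intraperitoneally daily with saline, 15 or 30 mg/kg, or 5-FU 20 mg/kg (n = 6) and killed on day 14. Body weight was recorded daily. Thymus and spleen indexes were calculated as organ weight divided by final body weight. Mean ± S.E.M.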

HepG2 [5] = test: Induction of apoptosis in human HepG2 cells assessed as reduction in Bcl-XL protein expression by Western blot analysis; format: functional, cell-based; outline: as §2
HepG2 [6] = test: Induction of cell cycle arrest in human HepG2 cells assessed as accumulation at G0/G1 phase at 2 umol/L incubated for 12 hrs by propidium iodide staining based flow cytometry (reference value: 64.31%); format: functional
Heps (mouse) [7] = test: Antitumour activity against murine HepS cells xenografted in Swiss mouse assessed as inhibition of tumor growth at 30 mg/kg, ip dosed every day for 14 days; conditions: 336 h, read-out: TGI
Mus musculus [8] = test: Toxicity in Swiss mouse xenografted with […] assessed as increase in body weight at 15 mg/kg, ip dosed every day for 14 days; format: organism-based; conditions: in vivo, 336 h; outline: as §3
HepG2 [9] = test: Induction of cell cycle arrest in human HepG2 cells assessed as accumulation at G0/G1 phase at 2 umol/L incubated for 24 hrs by propidium iodide staining based flow cytometry (reference value: 64.31%); format: functional
HepG2 [10] = test: Induction of apoptosis in human HepG2 cells incubated for 24 hrs by Annexin V-FITC/propidium iodide staining based flow cytometry (reference value: 1.96%); format: functional, cell-based
HepG2 [11] = test: Induction of apoptosis in human HepG2 cells assessed as reduction in Bcl2 protein expression at 1 to 8 umol/L incubated for 12 to 48 hrs by Western blot analysis; format: functional, cell-based; outline: as §2
HepG2 [12] = test: Induction of apoptosis in human HepG2 cells at 2 umol/L incubated for 24 hrs by Annexin V-FITC/propidium iodide staining based flow cytometry (reference value: 1.96%); format: functional
HepG2 [13] = test: Induction of cell cycle arrest in human HepG2 cells assessed as accumulation at G2/M phase at 2 umol/L incubated for 24 hrs by propidium iodide staining based flow cytometry (reference value: 10.41%); format: functional
HepG2 [14] = test: Induction of apoptosis in human HepG2 cells assessed as reduction in pro-caspase-3 protein expression at 1 to 8 umol/L incubated for 12 to 48 hrs by Western blot analysis; format: functional, cell-based; outline: as §2
HepG2 [15] = test: Induction of apoptosis in human HepG2 cells assessed as increase in p53 protein expression at 1 to 8 umol/L incubated for 12 to 48 hrs by Western blot analysis
HepG2 [16] = test: Induction of cell cycle arrest in human HepG2 cells assessed as accumulation at S phase at 2 umol/L incubated for 24 hrs by propidium iodide staining based flow cytometry (reference value: 25.28%); format: functional
Heps (mouse) [17] = test: Antitumour activity against murine HepS cells xenografted in Swiss mouse assessed as reduction in tumor size at 15 to 30 mg/kg, ip dosed every day for 14 days
Heps (mouse) [18] = test: Antitumour activity against murine HepS cells xenografted in Swiss mouse assessed as reduction in tumor weight at 15 to 30 mg/kg, ip dosed every day for 14 days
HepG2 [19] = test: Induction of apoptosis in human HepG2 cells assessed as reduction in Bcl-XL protein expression at 1 to 8 umol/L incubated for 12 to 48 hrs by Western blot analysis; format: functional, cell-based; outline: as §2
Mus musculus [20] = test: Toxicity in Swiss mouse xenografted with […] assessed as effect on thymus index at 15 to 30 mg/kg, ip dosed every day for 14 days; format: organism-based; conditions: in vivo, 336 h; outline: as §3
HepG2 [21] = test: Induction of apoptosis in human HepG2 cells at 1 umol/L incubated for 24 hrs by Annexin V-FITC/propidium iodide staining based flow cytometry (reference value: 1.96%); format: functional
HepG2 [22] = test: Induction of apoptosis in human HepG2 cells assessed as reduction in Akt protein expression at 1 to 8 umol/L incubated for 12 to 48 hrs by Western blot analysis; format: functional, cell-based; outline: as §2
HepG2 [23] = test: Induction of apoptosis in human HepG2 cells assessed as reduction in Bcl2 protein expression by Western blot analysis; format: functional, cell-based; outline: as §2
Heps (mouse) [24] = test: Antitumour activity against murine HepS cells xenografted in Swiss mouse assessed as inhibition of tumor growth at 15 mg/kg, ip dosed every day for 14 days; conditions: 336 h, read-out: TGI
HepG2 [25] = test: Induction of apoptosis in human HepG2 cells assessed as increase in Bax protein expression by Western blot analysis; format: functional, cell-based; outline: as §2
HepG2 [26] = test: Induction of apoptosis in human HepG2 cells at 4 umol/L incubated for 24 hrs by Annexin V-FITC/propidium iodide staining based flow cytometry (reference value: 1.96%); format: functional
HepG2 [27] = test: Induction of cell cycle arrest in human HepG2 cells assessed as accumulation at S phase at 2 umol/L incubated for 12 hrs by propidium iodide staining based flow cytometry (reference value: 25.28%); format: functional

IC50 (SGC-7901): > 100 µM
IC50 (PC-3): 22.9 µM
IC50 (HepG2 [1]): 17.2 µM
IC50 (A549): > 100 µM
IC50 (MCF7): 35.8 µM
Structure (SMILES): COc1c(O)cc2c(c1O)[C@@H]1O[C@H](COC(=O)/C=C/c3ccc(F)cc3)[C@@H](O)[C@H](O)[C@H]1OC2=O

IC50 (SGC-7901): 27.8 µM
IC50 (PC-3): 26.3 µM
IC50 (HepG2 [1]): 16.8 µM
IC50 (A549): 12.3 µM
IC50 (MCF7): 6.25 µM
Structure (SMILES): COc1cc(/C=C/C(=O)OC[C@H]2O[C@H]3c4c(cc(O)c(OC)c4O)C(=O)O[C@@H]3[C@@H](O)[C@@H]2O)cc(OC)c1

IC50 (SGC-7901): 23.6 µM
IC50 (PC-3): > 100 µM
IC50 (HepG2 [1]): 34.6 µM
IC50 (A549): 77.3 µM
IC50 (MCF7): > 100 µM
Structure (SMILES): COc1c(O)cc2c(c1O)[C@@H]1O[C@H](CO)[C@@H](O)[C@H](O)[C@H]1OC2=O [BERGENIN]

IC50 (SGC-7901): > 100 µM
IC50 (PC-3): > 100 µM
IC50 (HepG2 [1]): > 100 µM
IC50 (A549): > 100 µM
IC50 (MCF7): > 100 µM
Structure (SMILES): COc1c(O)cc2c(c1O)[C@@H]1O[C@H](COC(=O)/C=C/c3cc([N+](=O)[O-])cc([N+](=O)[O-])c3)[C@@H](O)[C@H](O)[C@H]1OC2=O

IC50 (SGC-7901): 58.9 µM
IC50 (PC-3): > 100 µM
IC50 (HepG2 [1]): 86.1 µM
IC50 (A549): > 100 µM
IC50 (MCF7): > 100 µM
Structure (SMILES): COc1ccc(/C=C/C(=O)OC[C@H]2O[C@H]3c4c(cc(O)c(OC)c4O)C(=O)O[C@@H]3[C@@H](O)[C@@H]2O)cc1OC

IC50 (SGC-7901): 11.4 µM
IC50 (PC-3): 30.2 µM
IC50 (HepG2 [1]): > 100 µM
IC50 (A549): 10.3 µM
IC50 (MCF7): 20.2 µM
Structure (SMILES): COc1c(O)cc2c(c1O)[C@@H]1O[C@H](COC(=O)/C=C/c3ccc(C)cc3)[C@@H](O)[C@H](O)[C@H]1OC2=O

IC50 (SGC-7901): > 100 µM
IC50 (PC-3): > 100 µM
IC50 (HepG2 [1]): > 100 µM
IC50 (A549): > 100 µM
IC50 (MCF7): > 100 µM
Structure (SMILES): COc1c(O)cc2c(c1O)[C@@H]1O[C@H](COC(=O)/C=C/c3ccc([N+](=O)[O-])cc3)[C@@H](O)[C@H](O)[C@H]1OC2=O

IC50 (SGC-7901): 8.32 µM
IC50 (PC-3): 27 µM
IC50 (HepG2 [1]): 5.23 µM
IC50 (A549): 10.7 µM
IC50 (MCF7): 7.34 µM
Structure (SMILES): COc1c(O)cc2c(c1O)[C@@H]1O[C@H](COC(=O)/C=C/c3ccc(C#N)cc3)[C@@H](O)[C@H](O)[C@H]1OC2=O
Activity (HepG2 [2]): Active
Activity (HepG2 [3]): 13.93%
Activity (Mus musculus [4]): Non-Toxic
Activity (HepG2 [5]): Dose-dependent effect
Activity (HepG2 [6]): 57.64%
inhibition in vivo at 30 mg/kg (Heps (mouse) [7]): 61%
Activity (Mus musculus [8]): Non-Toxic
Activity (HepG2 [9]): 51.15%
Activity (HepG2 [10]): Dose-dependent effect
Activity (HepG2 [11]): Active
Activity (HepG2 [12]): 10.68%
Activity (HepG2 [13]): 28.93%
Activity (HepG2 [14]): Active
Activity (HepG2 [15]): Active
Activity (HepG2 [16]): 19.92%
Activity (Heps (mouse) [17]): Dose-dependent effect
Activity (Heps (mouse) [18]): Dose-dependent effect
Activity (HepG2 [19]): Active
Activity (Mus musculus [20]): Non-Toxic
Activity (HepG2 [21]): 5.58%
Activity (HepG2 [22]): Active
Activity (HepG2 [23]): Dose-dependent effect
inhibition in vivo at 15 mg/kg (Heps (mouse) [24]): 45.4%
Activity (HepG2 [25]): Dose-dependent effect
Activity (HepG2 [26]): 20.68%
Activity (HepG2 [27]): 28.43%
